Screening results (PubChem)
Rows were chosen to be rich in hits. Some 1.9% of all compounds tested hit in one or more screens of this group.
M5 PAM: human M5 muscarinic receptor positive allosteric modulators, primary screen, CHO-K1 cells, Fluo-8 calcium fluorescence; CHO-K1 hM5, ACh EC20 PAM; 0% = ACh EC20, 100% = ACh EC100; activation, % at 3 µM; actives 0.3% (n = 360,000); AID 624038, 2012;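 active = activation above the run cutoff, the mean activation of all test compounds plus 3 SD, cut at about 18% in these data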
Target sequence (P08912 whole entry, looked up): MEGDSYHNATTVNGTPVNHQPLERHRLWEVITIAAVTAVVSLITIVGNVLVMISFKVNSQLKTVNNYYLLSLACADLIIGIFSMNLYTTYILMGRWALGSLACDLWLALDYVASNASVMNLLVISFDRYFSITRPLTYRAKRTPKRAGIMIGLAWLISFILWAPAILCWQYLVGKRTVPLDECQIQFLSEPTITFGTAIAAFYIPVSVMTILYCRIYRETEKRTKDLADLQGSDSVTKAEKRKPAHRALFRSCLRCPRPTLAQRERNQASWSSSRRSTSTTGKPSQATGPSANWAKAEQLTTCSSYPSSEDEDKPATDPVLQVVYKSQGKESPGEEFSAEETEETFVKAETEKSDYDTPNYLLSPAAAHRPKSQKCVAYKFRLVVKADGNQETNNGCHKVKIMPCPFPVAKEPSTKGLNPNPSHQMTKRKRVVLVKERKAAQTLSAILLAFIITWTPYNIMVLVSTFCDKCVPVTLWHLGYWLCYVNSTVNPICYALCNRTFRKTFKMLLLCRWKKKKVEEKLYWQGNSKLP
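System – CHO-K1 hM5 cells · Compound – 3 µM, single dose · Incubation – compound preincubation 140 s before EC20 acetylcholine addition · Technique – Fluo-8 calcium fluorescence · Measure – Max/basal fluorescence ratio as % of EC20–EC100 ACh window · Benchmarks – low control EC20 acetylcholine (0%), high control EC100 acetylcholine (100%) · Replication – singlicate, one well per test compound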
CHRM4 agonist: human M4 muscarinic receptor agonists, primary screen, CHO-K1 cells, Fluo-8 calcium fluorescence | CHO-K1 hM4/Gqi5; vehicle 0%, full acetylcholine response 100% | activation, % at 3 µM | actives 0.14% (n = 360,000);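 active = activation above the run mean over all test wells plus 3 SD, cut at about 32% in these data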;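 also: peak over basal fluorescence ratio per well then scaled between controls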
M5 antag: human M5 muscarinic receptor antagonists, primary screen, CHO cells, Fluo-8 calcium fluorescence; Muscarinic acetylcholine receptor M5 (Homo sapiens), P08912; CHO-hM5 cells, ACh EC80; inhibition, % at 3 µM; actives 0.59% (n = 360,000); AID 624040, 2012;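 active = inhibition above a per-plate cutoff, the mean of that plate's test compounds plus 3 SD, cut at about 27% in these data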
CHRM4 antagonist: human M4 muscarinic receptor antagonists, primary screen, CHO cells, Fluo-8 calcium fluorescence; Muscarinic acetylcholine receptor M4 (Homo sapiens), P08173; CHO-hM4 cells, ACh EC80; inhibition, % at 3 µM; actives 0.73% (n = 360,000); AID 624125, 2012;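 active = inhibition above its plate's cutoff, the mean inhibition of sample wells plus 3 SD, cut at about 27% in these data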
M4 PAM: human M4 muscarinic receptor positive allosteric modulators, primary screen, CHO-K1 cells, Fluo-8 calcium fluorescence. Muscarinic acetylcholine receptor M4 (Homo sapiens), P08173. CHO-K1 hM4/Gqi5, ACh EC20; 0% = ACh EC20, 100% = maximal ACh. activation, % at 3 µM. actives 0.4% (n = 360,000);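 active = activation above its plate's cutoff, the mean activation of sample wells plus 3 SD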
CHRM5 agonist: human M5 muscarinic receptor agonists, primary screen, CHO-K1 cells, Fluo-8 calcium fluorescence | actives 0.19% (n = 360,000) | CHO-K1 hM5 cells; 0% DMSO wells, 100% maximal acetylcholine response | Muscarinic acetylcholine receptor M5 (Homo sapiens), P08912 | AID 624037, 2012 | activation, % at 3 µM;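 active = activation above the run's mean over test compounds plus 3 SD, cut at about 23% in these data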;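 also: signal is peak over basal fluorescence ratio across the kinetic read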
Of the large screens only hits and unclear results are named; the others gave an inactive call; ! = not active in a repeat.

COC(=O)CCC(NS(=O)(=O)OCC(Cl)(Cl)Cl)c1ccccc1 (stereo unspecified)	none
C[C@@H]1C2CC(C/C2=N\NC(=O)c2ccncc2)C1(C)C (stereo partly specified)	M5 PAM 39
CCOC(=O)C1CCCN(c2nc3ccccc3nc2C(C#N)C(=O)OC(C)C)C1 (stereo unspecified)	M4 PAM 20.9
COc1cc(NC(=O)CSc2nc3[nH]ncc3c(=O)n2-c2ccccc2)cc(OC)c1OC	none
CC(C)(C)OC(=O)N1CCc2onc(-c3ccccc3F)c2C1=O	none
Cc1cc(/C=C2\C(=N)N3N=C(c4ccco4)SC3=NC2=O)c(C)n1Cc1ccccc1	none
CC(C)N1CCC1(C)C(=O)Nc1cccc2ccccc12 (stereo unspecified)	none
N#Cc1ccccc1OCCCN1CCC(C(O)(c2ccccc2)c2ccccc2)CC1	CHRM4 antagonist 27
CCOC(=O)N1CCC(N2CCN(Cc3ccc(F)c(F)c3)C(CCO)C2)CC1 (stereo unspecified)	none
CCCN(CCC)C(=O)c1ccc2c(c1)S(=O)(=O)c1ccccc1C2=O	M5 antag 30
CN1CCN(C(=O)c2ccc(-c3cnc4cccnn34)cc2)CC1	none
COC(=O)c1cc(NC(=O)Nc2ccccc2)ccc1Cl	M5 antag 31.3
CC(=O)Nc1ccc2c(c1)Cc1cc(N3C(=O)C=CC3=O)ccc1-2	CHRM4 antagonist 33.5
Cc1cc(=O)[nH]c(SCC(=O)c2ccccc2)c1C#N	M4 PAM 34.3
CCC(C)NC(=O)CN(c1cc(Cl)cc(Cl)c1)S(C)(=O)=O (stereo unspecified)	none
CCN(CC(=O)Nc1ccc2c(c1)OCCO2)C(=O)/C=C/c1ccc(OC)cc1OC	none
CCN1/C(=C/C=C/c2oc3ccc(-c4ccccc4)cc3[n+]2CC)Oc2ccc(-c3ccccc3)cc21	CHRM4 agonist active, M5 antag 102, CHRM4 antagonist 99, CHRM5 agonist active
CC(C)(C)c1ccc(C(=O)OCC(=O)Nc2cccc(S(=O)(=O)NC3=NCCC3)c2)cc1	none
O=C(c1ccco1)N1CCN(C(=O)c2ccc(Br)o2)CC1	none
CC1CCC(NS(=O)(=O)c2ccc(N3CCCC3=O)cc2)CC1 (stereo unspecified)	CHRM4 antagonist 32.0
Cc1cc(/C=C2/C(=O)N(C)C(=S)N2C)ccc1N1CCCC1	none
C=C(C)COc1ccc(-c2ncnc(C(F)(F)F)c2-c2ccccc2)c(O)c1	CHRM4 antagonist 27
O=C(CCCCCn1c(=O)[nH]c2ccsc2c1=O)N1CCCCC1	none
COc1cc(/C=C2/SC(=S)N(Cc3ccccc3)C2=O)ccc1O	CHRM5 agonist 23
COC(=O)c1ccccc1N=C(SC)N(C)C	none
O=C1/C(=C\c2ccc(Cl)c(Cl)c2)CN(C(=O)CCN2CCOCC2)C/C1=C/c1ccc(Cl)c(Cl)c1	CHRM4 antagonist 43.4
Cc1c(C(=O)NCc2ccc3c(c2)OCO3)oc2ccc(S(=O)(=O)N3CCCCC3)cc12	CHRM4 antagonist 27
COc1cc(C(=O)Nc2scc(-c3ccc(C)cc3)c2C(=O)O)cc(OC)c1OC	CHRM4 antagonist 62.5
COC(=O)Cn1c(=O)cnc2ccccc21	none
COc1ccc(CN(C)C(=O)C(Cc2ccccc2)NC(=O)c2ccccc2)c(OC)c1 (stereo unspecified)	none
Clc1cccc2sc(N3CCCC3)nc12	none
Cn1cnc(S(=O)(=O)Nc2ccc(Cl)c(C(F)(F)F)c2)c1	M4 PAM 15
CCOc1cc(CNCc2ccccc2)ccc1OCc1ccc(Cl)cc1	CHRM4 agonist 34, CHRM4 antagonist 28
CS(=O)(=O)c1ccc(NC(=O)c2ccc3c(c2)S(=O)(=O)N=C2CCCCCN23)cc1	none
CC(C(=O)Nc1ccc2c(c1)OCCO2)c1ccc([N+](=O)[O-])cc1 (stereo unspecified)	CHRM5 agonist 32
N#CC1(NC(=O)CSc2nnc3n2CCCCC3)CCCCC1	none
CCCCn1c(N)c(N(CC(C)C)C(=O)c2cc(S(=O)(=O)N3CCOCC3)ccc2Cl)c(=O)[nH]c1=O	none
O=C(CSc1ccc(-c2ccccn2)nn1)c1ccccc1	none
CN(C)CCCN(C(=O)CCc1ccccc1)c1nc2ccc(Br)cc2s1	CHRM4 agonist 34, CHRM4 antagonist 53
Cc1ccc2c(Cl)c(C(=O)NCC(c3ccco3)N3CCCC3)sc2c1 (stereo unspecified)	M5 antag 27.4
Cc1noc(-c2ccccc2)c1NC(=O)Nc1ccc(Cl)cc1	CHRM4 antagonist 37
CCCCCCCNC(=O)C1(CC2CC(c3cccc(Br)c3)=NO2)CCNCC1 (stereo unspecified)	none
S=c1[nH]nc(-c2ccco2)n1-c1cccc2ccccc12	M5 PAM 45.8
CCCCCCCNC(=O)CN1C(=O)CSc2ccc(S(=O)(=O)N3CCOCC3)cc21	M5 antag 29.9
CC(C)CNC(=O)COC(=O)C1c2ccccc2Oc2ccccc21	none
COC(=O)c1ccc(/C=C/C(=O)OCC(=O)Nc2sccc2C(N)=O)cc1	M5 antag 27, CHRM4 antagonist 45
O=C(Cc1cc(=O)[nH][nH]1)N/N=C/C(Cl)=C/c1ccccc1	M4 PAM 35.1!
CC#CC(=O)N1CCCC(Cc2cccc(OC)c2)(C(=O)OCC)C1 (stereo unspecified)	none
Cn1nc(C(F)(F)F)c(/C=N/OC(=O)c2ccccc2)c1SCc1ccc(Cl)cc1	none
c1ccc(CNc2c(-c3cccc(SC4CCCCC4)c3)nc3ccccn23)cc1	CHRM4 antagonist 49.4!
CCCCNC(=O)C1C(c2ccc(C(F)(F)F)cc2)=Nc2ccccc2N1C(=O)c1ccc2nc(C)[nH]c2c1 (stereo unspecified)	none
O=C(O)C1CCC(=O)N(C2CC2)C1c1ccccc1 (stereo unspecified)	none
Cc1ccc(S(=O)(=O)Nc2ccc3c(c2)nc(CCN2CCN(c4ccccn4)CC2)n3C)cc1	none
CCOC(=O)c1ccc(N=c2sc(C(=O)OC)cc(=O)n2CCCN2CCOCC2)cc1	CHRM4 antagonist 52!
O=C(Nc1c(Cl)cccc1Cl)Oc1cccc2cccnc12	none
CC(C)CC[n+]1ccccc1/C=C/c1ccc(N(C)C)cc1	M5 antag 29
CCOC(=O)N1CCN(S(=O)(=O)c2c(C)nc3scc(C)n3c2=O)CC1	none
CCOc1ccccc1NC(=O)c1cc(-c2ccccn2)nc2ccccc12	none
Nc1ncnc2c1ncn2[C@H]1C[C@H](O)[C@@H](COP(=O)(O)O)O1	CHRM4 antagonist 30
Cc1cccc(CN2[C@H](CO)C=CS2(=O)=O)c1	none
COc1ccc(NC(=O)c2cc(-c3ccccn3)nc3ccccc23)cc1S(=O)(=O)N(C)C	none
